The record followed here is PubChem BioAssay.

Molecules are shown by their SMILES. Active and inactive are the calls of the source.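 The calls were made as follows, unless noted: active = GFP response above 150% of the DMSO level; inconclusive = fewer than 70 events counted for a yeast strain; inactive = the rest.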

Assay [1] in a line: hit retest on RPL19A-GFP reporter strain – cell-based, S. cerevisiae, flow cytometry, cherry picks, mother/daughter gates, confirmation (AID 2270;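 active = GFP response below 50% of the DMSO control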). The following applies: 3 h, at 10 µM, stronger effect = lower value, 100 = same GFP as DMSO wells. (In general: A flow cytometer gives signals particle by particle.)
Assay [2] can be described thus: yeast TOR pathway reporter LAP4-GFP change – cell-based, cherry picks, flow cytometry, mother/daughter gates, confirmation (AID 2271;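 active = GFP response above 150% of the DMSO control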;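 also: ratio of sample to DMSO plate mean so 100% equals DMSO level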). The following applies: S. cerevisiae LAP4-GFP strain, 3 h, at 10 µM, stronger effect = higher value, 100 means same as DMSO control. In a few lines:
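System: GFP-fusion yeast strain | Input: Yeast cells seeded at OD600 of 0.2 | Technique: HT flow cytometry, GFP fluorescence channel | Read-out: % GFP response vs DMSO | Dosing: Single test-compound dose, 10 µM final | Controls: Positive rapamycin (400 ng/mL), negative DMSO | Times: 3 h treatment at 30 °C with rotation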

A short description of assay [3]: TOR pathway reporter MEP2-GFP, retest of hits – S. cerevisiae, flow cytometry GFP, cherry picks, confirmation (AID 2272;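 active = GFP response above 150% of the DMSO control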;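 also: ratio of well signal to plate DMSO mean so 100% equals DMSO level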). To be noted: S. cerevisiae MEP2-GFP strain, 3 h, at 10 µM, stronger effect = higher value.
Assay [4] can be described thus: yeast AGP1-GFP fluorescence change, single-dose – cell-based, flow cytometry, S. cerevisiae, cherry picks, confirmation (AID 2273).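 Also: median GFP channel fluorescence over the whole cell population gate.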 The following applies: S. cerevisiae AGP1-GFP strain, 3 h, at 10 µM.
A short description of assay [5]: TOR pathway CIT2 reporter hit retest – S. cerevisiae, GFP fusion, cherry picks, mother/daughter gates, confirmation (AID 2274). The following applies: S. cerevisiae CIT2-GFP strain, flow cytometry, 3 h, at 10 µM, stronger effect = higher value.
The mark [6] stands for this setting: measured here: daughter cell gate.
The mark [7] stands for this setting: measured here: mother cell gate.
Setting [8] is: measured here: daughter cell gate response.
Setting [9] is: measured here: mother cell gate response.

For `COc1ccccc1C(=O)N1CCN(c2cccc(Cl)c2)CC1`, the GFP response vs DMSO in assay [1] was 97.2% (inactive); in assay [1] (setting [6]) it was 98.9%; in assay [1] (setting [7]) it was 95.8%; in assay [3], 100% (inactive). In addition, the GFP response relative to DMSO was 102% (inactive) in assay [2], 102% in assay [2] (setting [8]) and 99.3% in assay [2] (setting [9]). The GFP response, % of DMSO in assay [4] is 95.6% (inactive); in assay [5], 96.9% (inactive); in assay [5] (setting [6]), 99.1%; in assay [5] (setting [7]), 95%.

As for `Cc1cc(C)c(S(C)(=O)=O)c(S(=O)(=O)c2ccc(Cl)cc2)n1`, the GFP response vs DMSO in assay [1] was 100% (inactive); in assay [1] (setting [6]) it was 100%; in assay [1] (setting [7]), 100%; in assay [3], 98.3% (inactive). Moreover, the GFP response relative to DMSO in assay [2] is 99.2% (inactive); in assay [2] (setting [8]), 97.6%; in assay [2] (setting [9]) it was 99.3%. For the same compound, the GFP response, % of DMSO was 100% (inactive) in assay [4], 103% (inactive) in assay [5], 103% in assay [5] (setting [6]) and 101% in assay [5] (setting [7]).

Turning to `Nc1ccc2nc(-c3ccc(-c4nc5ccc(N)cc5[nH]4)cc3)[nH]c2c1`, the GFP response vs DMSO in assay [1] was 99.3% (inactive); in assay [1] (setting [6]) it was 100%; in assay [1] (setting [7]), 96.1%; in assay [3], 112% (inactive). The GFP response relative to DMSO in assay [2] was 111% (inactive); in assay [2] (setting [8]) it was 108%; in assay [2] (setting [9]) it was 94.4%. For the same compound, the GFP response, % of DMSO is 99.1% (inactive) in assay [4], 108% (inactive) in assay [5], 92.3% in assay [5] (setting [6]) and 93.8% in assay [5] (setting [7]).

For the compound `CCCS(=O)(=O)N1CCC(C(=O)c2cccc(C(F)(F)F)c2)CC1`, the GFP response vs DMSO in assay [1] is 98.8% (inactive); in assay [1] (setting [6]), 97%; in assay [1] (setting [7]) it was 98.2%; in assay [3], 100% (inactive). Also, the GFP response relative to DMSO in assay [2] is 101% (inactive); in assay [2] (setting [8]), 98.7%; in assay [2] (setting [9]) it was 102%. Moreover, the GFP response, % of DMSO in assay [4] is 97.8% (inactive); in assay [5] it was 91.3% (inactive); in assay [5] (setting [6]) it was 93.2%; in assay [5] (setting [7]), 89.1%.

As to `COc1cccc(CNC(=O)CCC(=O)N2Cc3cccc(OC)c3Oc3ncccc32)c1OC`, the GFP response vs DMSO in assay [1] was 99.4% (inactive); in assay [1] (setting [6]), 99.9%; in assay [1] (setting [7]), 99.2%; in assay [3], 102% (inactive). In addition, the GFP response relative to DMSO in assay [2] was 95.4% (inactive); in assay [2] (setting [8]), 96%; in assay [2] (setting [9]) it was 94%. Moreover, the GFP response, % of DMSO was 100% (inactive) in assay [4], 104% (inactive) in assay [5], 105% in assay [5] (setting [6]) and 104% in assay [5] (setting [7]).

Turning to `CCOc1ccc2ccccc2c1C(=O)N1CCN(c2ccccc2)CC1`, the GFP response vs DMSO is 97.8% (inactive) in assay [1], 98.4% in assay [1] (setting [6]), 96.3% in assay [1] (setting [7]) and 99.3% (inactive) in assay [3]. In addition, the GFP response relative to DMSO in assay [2] is 105% (inactive); in assay [2] (setting [8]), 105%; in assay [2] (setting [9]), 105%. Further, the GFP response, % of DMSO in assay [4] is 98.4% (inactive); in assay [5], 93.1% (inactive); in assay [5] (setting [6]), 94%; in assay [5] (setting [7]), 93.8%.

For `O=C(O)CCC(=O)Nc1ccc(S(=O)(=O)c2ccc(NC(=O)CCC(=O)O)cc2)cc1`, the GFP response vs DMSO is 98.5% (inactive) in assay [1], 100% in assay [1] (setting [6]), 97.7% in assay [1] (setting [7]) and 106% (inactive) in assay [3]. For the same compound, the GFP response relative to DMSO was 102% (inactive) in assay [2], 97.5% in assay [2] (setting [8]) and 102% in assay [2] (setting [9]). The GFP response, % of DMSO in assay [4] is 100% (inactive); in assay [5], 98.6% (inactive); in assay [5] (setting [6]), 99.3%; in assay [5] (setting [7]), 99.3%.

Regarding `CS(=O)(=O)N1N=C(c2ccco2)CC1c1ccc(Cl)cc1` (stereo not drawn), the GFP response vs DMSO was 101% (inactive) in assay [1], 102% in assay [1] (setting [6]), 101% in assay [1] (setting [7]) and 104% (inactive) in assay [3]. Also, the GFP response relative to DMSO in assay [2] is 96.5% (inactive); in assay [2] (setting [8]), 97.9%; in assay [2] (setting [9]), 94.6%. Besides, the GFP response, % of DMSO in assay [4] was 101% (inactive); in assay [5], 101% (inactive); in assay [5] (setting [6]), 100%; in assay [5] (setting [7]), 100%.
